# Data: publication PMC3987113 (Toxicology and applied pharmacology, 2009)
# Several values for one entry are separate records, joined by “and”; a condition that tells them apart may be missing. Equal entries are not always repeated. Entries after “also recorded” stand apart in the source; their conditions may differ. Where two headings read alike, the source gives them in different places.
# Assays:
# [1] = Body and liver weights, time course study; assay type: in vivo, C57BL/6 mice; details: for Liver weight / Relative liver weight / Body weight gain / Terminal body weight: 300 mg/kg PCB153 or 30 μg/kg TCDD, mean ± SD, n=5; for Body weight gain: terminal body weight divided by body weight prior to dosing
# [2] = tested on: liver of immature, ovariectomized C57BL/6 mice; experiment: Liver histopathology; assay type: in vivo
# [3] = Hepatic tissue level quantification by HRGC/HRMS; assay type: in vivo, C57BL/6 mice; details: liver
# hepatic gene expression [4] = experiment: Dose-response modeling of microarray data; assay type: in vivo, C57BL/6 mice; details: Mus musculus, 24 h
# Cyp2b10 = experiment: Dose-response modeling of microarray data; assay type: in vivo, C57BL/6 mice; details: C57BL/6, mouse, liver, oral
# Cyp2c55 = experiment: Dose-response modeling of microarray data; assay type: in vivo, C57BL/6 mice; details: C57BL/6, mouse, liver, oral
# hepatic gene expression [5] = experiment: QRT-PCR verification of hepatic gene expression; assay type: in vivo, C57BL/6 mice
# [6] = Body and liver weights, 24 h dose-response study; assay type: in vivo, C57BL/6 mice; details: for Liver weight / Relative liver weight / Body weight gain / Terminal body weight: 24 h; for Liver weight / Relative liver weight / Terminal body weight: mean ± SD, n=5; for Body weight gain: terminal body weight divided by body weight prior to dosing; for Terminal body weight: single gavage
# Method in brief: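 Immature ovariectomized female C57BL/6 mice, acclimatized 3 days, received a single oral gavage on PND 28 of 1, 3, 10, 30, 100 or 300 mg/kg test compound or sesame oil vehicle (0.1 ml), n=5 per group, sacrificed 24 h later. Compound was dissolved in acetone, diluted in sesame oil and the acetone evaporated under nitrogen. Analysis by ANOVA with Tukey's or Dunnett's post hoc test, p<0.05.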
# hepatic gene expression [7] = experiment: Hepatic gene expression, Agilent 4 x 44K microarrays; assay type: in vivo, C57BL/6 mice
# [8] = 300 mg/kg PCB153 or 30 μg/kg TCDD
# [9] = hepatic mRNA, 300 mg/kg PCB153, maximum fold change, |fold change|≥1.5, P1(t)≥0.985
# [10] = hepatic mRNA, 300 mg/kg PCB153, maximum fold change, |fold change|≥1.5, P1(t)≥0.985, 300 mg/kg
smiles,measurement,setting,value
"Clc1cc(Cl)c(-c2cc(Cl)c(Cl)cc2Cl)cc1Cl [PCB153, 2,2′,4,4′,5,5′-hexachlorobiphenyl]","Effect on relative liver weight (RLW), time course study",[1]; 300 mg/kg PCB153,increased (p<0.05) relative liver weight (RLW) at 72 and 168 h
same,Liver weight,[1]; 4 h,0.712 ± 0.048 g
same,Relative liver weight,[1]; 4 h,0.057 ± 0.001
same,Body weight gain,[1]; 4 h,1.0 ± 0.0
same,Terminal body weight,[1]; 4 h after single gavage,12.5 ± 0.8 g
same,Liver weight,[1]; 12 h,0.730 ± 0.075 g
same,Relative liver weight,[1]; 12 h,0.056 ± 0.003
same,Body weight gain,[1]; 12 h,1.0 ± 0.0
same,Terminal body weight,[1]; 12 h after single gavage,13.0 ± 0.6 g
same,Liver weight,[1]; 24 h,0.813 ± 0.137 g
same,Relative liver weight,[1]; 24 h,0.061 ± 0.009
same,Body weight gain,[1]; 24 h,1.1 ± 0.0
same,Terminal body weight,[1]; 24 h after single gavage,13.3 ± 0.9 g
same,Liver weight,[1]; 72 h,1.086 ± 0.135 g
same,Relative liver weight,[1]; 72 h,0.069 ± 0.007
same,Body weight gain,[1]; 72 h,1.1 ± 0.0
same,Terminal body weight,[1]; 72 h after single gavage,15.7 ± 0.7 g
same,Liver weight,[1]; 168 h,1.280 ± 0.074 g
same,Relative liver weight,[1]; 168 h,0.072 ± 0.002
same,Body weight gain,[1]; 168 h,1.4 ± 0.1
same,Terminal body weight,[1]; 168 h after single gavage,17.9 ± 1.2 g
same,Effect on body weight gain,[1]; any of the PCB153 doses or time points,No significant decreases in body weight gain
same,"Hepatocellular hypertrophy, time course study",[2]; 300 mg/kg PCB153,increasing hypertrophic responses between 24 and 168 h; also recorded: induced hepatocellular hypertrophy between 24 and 168 h
same,"Hepatocellular vacuolization, dose-response study","[2]; 300 mg/kg PCB153, 24 h",induced the highest levels of hepatocellular vacuolization
same,"Hepatic lipid accumulation, Oil Red O staining",[2]; [8],no fatty accumulation
same,Necrosis and immune (mixed) cell infiltration in liver,[2]; [8],did not elicit immune cell infiltration or necrosis; also recorded: absent; also recorded: did not induce necrosis or immune cell infiltration
same,Hepatic inflammation,"[2]; 300 mg/kg PCB153 or 30 μg/kg TCDD, time course",almost absent
same,"Hepatocellular vacuolization, time course study","[2]; 300 mg/kg PCB153 or 30 μg/kg TCDD, Fig. 2 at 168 h",minimal vacuolization and hepatocellular hypertrophy
same,"Hepatocellular hypertrophy, dose-response study","[2]; PCB153, 24 h",incidences of hypertrophy were not observed
same,Hepatic PCB153 levels in dose-response study,"[3]; 24 h, 1-300 mg/kg, significantly different from controls",dose-dependent increase in hepatic levels
same,Decrease of hepatic level after 7 days,"[3]; 168 h vs 24 h, single gavage 300 mg/kg PCB153 or 30 μg/kg TCDD",~ 3.3 fold
same,ED50,"hepatic gene expression [4]; read-out: ED50, Abcc3",2.9 mg/kg
same,ED50,"hepatic gene expression [4]; read-out: ED50, Entpd5",34.2 mg/kg
same,ED50,"hepatic gene expression [4]; read-out: ED50, Nol3",33.9 mg/kg
same,ED50 at 24 h,Cyp2b10,38.1 mg/kg
same,ED50 at 24 h,Cyp2c55,31.7 mg/kg
same,"Induction of AhR-battery genes (Cyp1a1, Cyp1a2, Tiparp)","hepatic gene expression [5]; 300 mg/kg PCB153 compared to TCDD, Fig. 6A-B",modestly induced
same,Cyp1a2 induction,"hepatic gene expression [5]; hepatic mRNA, time course, 30 μg/kg TCDD (Fig. 6A) or 300 mg/kg PCB153 (Fig. 6B)",~ 1.8 fold
same,Elovl5 fold change,"hepatic gene expression [5]; hepatic mRNA, time course, 300 mg/kg PCB153 or 30 μg/kg TCDD (Fig. 6A-B)",−1.9 fold
same,Liver weight,[6]; 1 mg/kg,0.850 ± 0.121 g
same,Relative liver weight,[6]; 1 mg/kg,0.059 ± 0.002
same,Body weight gain,[6]; 1 mg/kg,1.1 ± 0.0
same,Terminal body weight,[6]; 1 mg/kg,14.3 ± 1.8 g
same,Liver weight,[6]; 3 mg/kg,0.865 ± 0.119 g
same,Relative liver weight,[6]; 3 mg/kg,0.060 ± 0.002
same,Body weight gain,[6]; 3 mg/kg,1.1 ± 0.0
same,Terminal body weight,[6]; 3 mg/kg,14.4 ± 1.7 g
same,Liver weight,[6]; 10 mg/kg,0.721 ± 0.073 g
same,Relative liver weight,[6]; 10 mg/kg,0.056 ± 0.004
same,Body weight gain,[6]; 10 mg/kg,1.1 ± 0.1
same,Terminal body weight,[6]; 10 mg/kg,12.7 ± 1.1 g
same,Liver weight,[6]; 30 mg/kg,0.836 ± 0.066 g
same,Relative liver weight,[6]; 30 mg/kg,0.062 ± 0.001
same,Body weight gain,[6]; 30 mg/kg,1.1 ± 0.0
same,Terminal body weight,[6]; 30 mg/kg,13.4 ± 1.0 g
same,Liver weight,[6]; 100 mg/kg,0.829 ± 0.071 g
same,Relative liver weight,[6]; 100 mg/kg,0.060 ± 0.002
same,Body weight gain,[6]; 100 mg/kg,1.1 ± 0.0
same,Terminal body weight,[6]; 100 mg/kg,13.8 ± 1.1 g
same,"Effect on relative liver weight (RLW), dose-response study","[6]; 300 mg/kg PCB153, 24 h",significantly increased RLW at 24 h
same,Liver weight,[6]; 300 mg/kg,0.855 ± 0.152 g
same,Relative liver weight,[6]; 300 mg/kg,0.067 ± 0.003
same,Body weight gain,[6]; 300 mg/kg,1.1 ± 0.0
same,Terminal body weight,[6]; 300 mg/kg,12.7 ± 1.9 g
same,"Induction of CAR/PXR regulated genes Cyp2b10, Cyp3a11, Ces2, Insig2, Abcc3",hepatic gene expression [7]; PCB153 dose-response study,dose-dependently induced
same,"PCB153 fold change, Abcc3",hepatic gene expression [7]; [9],1.9 fold
same,"PCB153 fold change, Acsl3",hepatic gene expression [7]; [9],−3.1 fold
same,"PCB153 fold change, Agpat4",hepatic gene expression [7]; [9],−1.9 fold
same,"PCB153 fold change, Akr1b7",hepatic gene expression [7]; [9],22.1 fold
same,"PCB153 fold change, Akr1c20",hepatic gene expression [7]; [9],−2.3 fold
same,"PCB153 fold change, Aox1",hepatic gene expression [7]; [9],2.9 fold
same,"PCB153 fold change, Cdca2",hepatic gene expression [7]; [9],2.8 fold
same,"PCB153 fold change, Cds2",hepatic gene expression [7]; [9],1.7 fold
same,"PCB153 fold change, Ces2",hepatic gene expression [7]; [9],5.8 fold
same,"PCB153 fold change, Cyp2b9",hepatic gene expression [7]; [9],7.6 fold
same,"PCB153 fold change, Cyp2b10",hepatic gene expression [7]; [9],27.5 fold
same,"PCB153 fold change, Cyp2b23",hepatic gene expression [7]; [9],19.7 fold
same,"PCB153 fold change, Cyp2c54",hepatic gene expression [7]; [9],2.4 fold
same,"PCB153 fold change, Cyp3a25",hepatic gene expression [7]; [9],3.8 fold
same,"PCB153 fold change, Dhfr",hepatic gene expression [7]; [9],−2.1 fold
same,"PCB153 fold change, Elovl6",hepatic gene expression [7]; [9],−3.8 fold
same,"PCB153 fold change, Fasn",hepatic gene expression [7]; [9],−3.9 fold
same,"PCB153 fold change, Fmo5",hepatic gene expression [7]; [9],3.0 fold
same,"PCB153 fold change, Gadd45a",hepatic gene expression [7]; [9],2.0 fold
same,"PCB153 fold change, Gpx2",hepatic gene expression [7]; [9],1.7 fold
same,"PCB153 fold change, Gsta2",hepatic gene expression [7]; [9],4.1 fold
same,"PCB153 fold change, Gstm4",hepatic gene expression [7]; [9],4.0 fold
same,"PCB153 fold change, Gstt3",hepatic gene expression [7]; [9],1.7 fold
same,"PCB153 fold change, Hmgcr",hepatic gene expression [7]; [9],−5.3 fold
same,"PCB153 fold change, Hsd17b2",hepatic gene expression [7]; [9],−2.0 fold
same,"PCB153 fold change, Insig2",hepatic gene expression [7]; [9],5.9 fold
same,"PCB153 fold change, Mad1l1",hepatic gene expression [7]; [9],2.4 fold
same,"PCB153 fold change, Myc",hepatic gene expression [7]; [9],2.9 fold
same,"PCB153 fold change, Nol3",hepatic gene expression [7]; [9],4.9 fold
same,"PCB153 fold change, Pla2g12a",hepatic gene expression [7]; [9],1.7 fold
same,"PCB153 fold change, Slc1a4",hepatic gene expression [7]; [9],−2.5 fold
same,"PCB153 fold change, Slc23a1",hepatic gene expression [7]; [9],2.3 fold
same,"PCB153 fold change, Smpd3",hepatic gene expression [7]; [9],10.8 fold
same,"PCB153 fold change, Srebf1",hepatic gene expression [7]; [9],−2.4 fold
same,"PCB153 fold change, Srebf2",hepatic gene expression [7]; [9],−2.1 fold
same,"PCB153 fold change, Ugdh",hepatic gene expression [7]; [9],2.5 fold
same,"PCB153 fold change, Cyp2c55",hepatic gene expression [7]; [10],48 fold and 48.4 fold
same,"PCB153 fold change, Gadd45b",hepatic gene expression [7]; [10],10.7 fold
same,"PCB153 fold change, Zwint",hepatic gene expression [7]; [10],1.8 fold
same,Ccl9 expression,"hepatic gene expression [7]; hepatic mRNA, PCB153",induced expression
same,"Down-regulation of Acsl3, Srebf1 and Srebf2","hepatic gene expression [7]; hepatic mRNA, PCB153",−2.1 to −3.1 fold
